Measured values from ChEMBL document CHEMBL5154854, “Identification of a Vitamin-D Receptor Antagonist, MeTC7, which Inhibits the Growth of Xenograft and Transgenic Tumors In Vivo” (J Med Chem, 2022).

Target: T1, Vitamin D3 receptor (Homo sapiens) (UniProt P11473)
T1 sequence (whole entry): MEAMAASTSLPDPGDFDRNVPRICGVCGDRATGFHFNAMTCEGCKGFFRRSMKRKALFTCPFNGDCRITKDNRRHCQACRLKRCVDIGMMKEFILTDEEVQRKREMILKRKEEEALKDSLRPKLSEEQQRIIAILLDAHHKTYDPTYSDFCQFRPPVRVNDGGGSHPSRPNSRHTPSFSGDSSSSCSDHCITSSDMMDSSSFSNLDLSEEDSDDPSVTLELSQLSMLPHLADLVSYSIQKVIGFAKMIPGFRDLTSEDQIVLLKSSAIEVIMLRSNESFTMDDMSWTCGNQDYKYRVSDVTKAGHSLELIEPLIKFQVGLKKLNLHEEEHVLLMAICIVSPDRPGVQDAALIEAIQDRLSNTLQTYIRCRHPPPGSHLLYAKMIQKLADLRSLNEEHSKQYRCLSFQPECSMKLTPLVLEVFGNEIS
Assay: Antagonist activity at VDR LBD (unknown origin) using Alexa Fluor 647-labeled SRC2-3 as substrate incubated for 2 hrs in presence of calcitriol by fluorescence polarization assay
Summary of the method: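 VDR-LBD (0.1 μM) with Alexa Fluor 647-labelled SRC2-3 (17.5 nM) and 10 nM 1,25(OH)2D3 in 25 mM PIPES, 50 mM NaCl, 0.01% NP-40, pH 6.75. Compounds were serially diluted 1:2 from 10 mM DMSO stocks and incubated 2 h. Polarization was read at 635/685 nm. Three independent experiments in quadruplicate; IC50 by variable-slope nonlinear regression.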

Structure (SMILES): CC(C)CCC[C@@H](C)[C@H]1CC[C@@H]2[C@]1(C)CCC1[C@]23C=C[C@]2(C[C@@H](O)CC[C@]12C)n1c(=O)n(C)c(=O)n13 (stereo partly specified)
- Activity: > 100 µM
